Screening data from PubChem BioAssay.
The list is not random: actives were taken first. Their share in the collection is about 3.3%.
STAT3 activator: increases IL-6 driven STAT3 reporter signal; U3A cells, IL-6 STAT3-luciferase reporter, luminescence; 100% = signal with IL-6 EC80 alone; activation (% of control), % at 5.6 µM; actives 0.91% (n = 190,000);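 active means activation above the screen-wide mean of compound activation plus 3 SD, cut at about 130% in these data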;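 further: 0% = background luminescence of wells with medium and substrate only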
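Assay system – human STAT1-deficient U3A cells with stable STAT3-luciferase reporter · Also added – IL-6 (33 ng/mL) · Schedule – compound 1 h, then IL-6 6 h at 37 °C · Technique – reporter luminescence signal · Evaluation – % activation versus median of IL-6-stimulated wells · Benchmarks – IL-6-only wells as 100% reference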
AHR act: human AHR activation; AID 2796; AHR-responsive luciferase reporter cells, luminescence; actives 2.5% (n = 320,000); P35869; activation, % at 5 µM; in the data active means activation above about 47%;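 further: 0% = vehicle wells and 100% = reference agonist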
Target sequence (P35869 whole entry, looked up): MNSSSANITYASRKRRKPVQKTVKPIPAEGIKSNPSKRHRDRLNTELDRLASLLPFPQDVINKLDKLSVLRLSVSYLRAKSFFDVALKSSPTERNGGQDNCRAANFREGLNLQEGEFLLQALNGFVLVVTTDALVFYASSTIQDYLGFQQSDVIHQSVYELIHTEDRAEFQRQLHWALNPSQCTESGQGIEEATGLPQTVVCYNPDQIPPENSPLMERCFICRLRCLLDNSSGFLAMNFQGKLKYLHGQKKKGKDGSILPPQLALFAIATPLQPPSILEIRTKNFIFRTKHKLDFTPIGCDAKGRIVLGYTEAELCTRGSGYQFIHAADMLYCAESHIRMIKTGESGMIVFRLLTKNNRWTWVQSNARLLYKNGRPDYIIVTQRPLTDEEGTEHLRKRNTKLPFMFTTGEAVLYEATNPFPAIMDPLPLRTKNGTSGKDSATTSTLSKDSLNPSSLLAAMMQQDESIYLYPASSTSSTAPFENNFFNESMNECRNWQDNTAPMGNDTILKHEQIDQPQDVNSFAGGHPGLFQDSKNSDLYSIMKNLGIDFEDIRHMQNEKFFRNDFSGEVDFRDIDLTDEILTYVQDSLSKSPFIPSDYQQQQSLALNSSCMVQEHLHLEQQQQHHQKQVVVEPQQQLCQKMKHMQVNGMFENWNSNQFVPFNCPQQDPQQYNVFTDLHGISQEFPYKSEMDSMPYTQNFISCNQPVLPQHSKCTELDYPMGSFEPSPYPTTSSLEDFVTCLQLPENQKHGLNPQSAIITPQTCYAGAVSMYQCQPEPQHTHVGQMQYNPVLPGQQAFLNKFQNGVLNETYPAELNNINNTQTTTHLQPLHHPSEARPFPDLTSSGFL
ABCB6 inh MLPCN: inhibitors of human ABC transporter ABCB6. Q9NP58. K562-ABCB6 porphyrin accumulation, flow cytometry, 1 h; hits give low values. fluorescence ratio to DMSO, % at 10 µM. actives 0.19% (n = 360,000). AID 602162;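 active means fluorescence ratio to DMSO below 75%, the collection mean minus 3 SD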;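 further: signal is porphyrin accumulated inside mitochondria; 100% equals median channel fluorescence of DMSO control wells; lower ratio means ABCB6 inhibition with less porphyrin fluorescence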
GAA850 FXN act: frataxin GAA850 promoter activation | activation, % at 6 µM | HEK293 lucGAA850 FXN promoter luciferase reporter, 24 h; percent of 10 µM SAHA response | actives 0.56% (n = 360,000);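 active means activation above the average of all compounds screened plus 3 SD, cutoff fixed separately per campaign, cut at about 7.5% in these data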;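 further: 0% = DMSO wells and 100% = 10 µM SAHA wells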
* marks the source's active call; other numbers are inactive results; x = no result shown.

SMILES | STAT3 activator | AHR act | ABCB6 inh MLPCN | GAA850 FXN act
CCOc1ccccc1NC(=S)Nc1ccccc1F | 100 | 2 | 99 | -1
O=C(Nc1ccc(-c2nc3ccccc3[nH]2)cc1)C1CCCN(Cc2ccn[nH]2)C1 (stereo not given) | x | x | 93 | 1
NNC(=O)COc1ccc2oc3c(c2c1)CCCC3 | x | 68* | 93 | -1
O=C(CSc1nc2c(sc3ccccc32)c(=O)n1CCc1ccccc1)NCc1ccco1 | 101 | 3 | 99 | 3
c1ccc2c(c1)[nH]c1c(N3CCCC3)ncnc12 | 63 | 65* | 95 | 0
CC1NC(=O)N(C)C2NC(=O)N(C)C(c3ccccc3)C12 (stereo not given) | 103 | -1 | 103 | -2
CCOC1=C2[C@@H](CN(S(=O)(=O)c3ccc(C)cc3)[C@H]2c2cccc3ccccc23)[C@H]2C(=O)N(CC)C(=O)[C@H]2C1 | x | x | 92 | x
NC(=S)N/N=C\c1ccccc1OCc1ccccc1 | 100 | 33 | 101 | -2
CN(C)S(=O)(=O)c1ccc(N2CCCC2)c(C(=O)Nc2ccccc2F)c1 | x | 1 | 101 | 0
CN(C)CCOC(=O)/C(=C/c1cn(C)c2ccccc12)NC(=O)c1ccccc1 | x | 63* | 97 | 0
Cc1cccc(S(=O)(=O)NC(=O)C2(C)CCN2C(=O)C/C=C/c2ccccc2)c1 (stereo not given) | x | x | 88 | -2
CCN(C[C@H]1N[C@@](Cc2ccccc2)(C(=O)OC)[C@H]2C(=O)N(C)C(=O)[C@@H]12)C(=O)Nc1ccccc1 | x | 1 | 96 | -2
CCOc1ccccc1NC(=O)CCSc1nc2n[nH]c(C)c2c(=N)n1-c1ccccc1Cl | 100 | 11 | 96 | 2
Cc1c(NC(C)c2ccccc2O)c(=O)n(-c2ccccc2)n1C (stereo not given) | 101 | 8 | 54* | 0
Cc1ccc(C)c(S(=O)(=O)N/N=C/c2ccc(N(C)C)cc2)c1 | 105 | 4 | 98 | 1
Cc1ccc(Nc2ccc(N3CCN(c4ccc([N+](=O)[O-])cc4)CC3)nn2)cc1 | 108 | 1 | 94 | 0
Cc1ccc(-c2nc(N/N=C/c3ccncc3)c3ccccc3n2)cc1 | 25 | 64* | 91 | 1
Cc1ccc(-c2cc(-c3ccc4c(c3)OCO4)c(C#N)c(N)n2)o1 | 100 | 75* | 106 | -2
COc1cc(NC(=O)c2ccno2)cc(C(=O)Nc2cccc(C(F)(F)F)c2)c1 | x | 64* | 97 | 4
c1ccc2c(-c3cn4ccccc4n3)c[nH]c2c1 | 119 | 54* | x | x
COc1ccc(-n2nc3ccc(N)cc3n2)cc1 | x | x | 102 | -10
COc1ccccc1/C=C/C=N/n1c(-c2n[nH]c3c2CCC3)n[nH]c1=S | x | 55* | 100 | 0
O=C(c1ccco1)N1CCN(C(=O)c2cnn(-c3ccc(F)cc3)c2-n2cccc2)CC1 | x | x | 95 | 0
Cc1cnccc1CN(C)Cc1cn(C)nc1-c1cccc(Cl)c1 | 106 | 67* | 93 | -1
O=C(N/N=C1\C/C(=N\NC(=O)c2ccncc2)c2ccccc21)c1ccncc1 | 127 | 56* | 118 | 0
SMILES | STAT3 activator | AHR act | ABCB6 inh MLPCN | GAA850 FXN act
COc1ccc(OC)c(/C=N/Nc2nncn2/N=C/c2cc(OC)ccc2OC)c1 | 107 | 51* | 101 | -5
FC(F)(F)c1cc(-c2ccco2)nc(N2CCN(Cc3ccccc3)CC2)n1 | 102 | -1 | 100 | 1
O=C(CN1C2=NCCCN2c2ccccc21)c1ccc(Cl)cc1Cl | 109 | 59* | 99 | 0
COc1ccc(/C=N/Nc2cc(C)nc3c(C)cccc23)cc1 | x | 71* | 99 | 1
COc1ccc(NC(=O)CSc2nnc(-c3cccnc3)n2Cc2ccco2)c(OC)c1 | 104 | x | 100 | 3
COc1ccc(CN2CCN(Cc3cccc(F)c3)CC2)cc1OC | x | 1 | 96 | 1
Nc1cccc2c1C(=O)N(c1ccccc1)C2=O | x | 49* | 98 | 0
Cc1cc(C)cc(NC(=O)CSc2nnnn2-c2cccnc2)c1 | x | 19 | 99 | 1
Nc1ccc(N=Nc2ccccc2)c2ccccc12 | x | 55* | 96 | 3
Brc1cccc(Nc2nc(-c3cccnc3)cs2)c1 | x | 70* | 98 | 6
CCOC(=O)c1cnc(-c2ccccc2)nc1N1CCOCC1 | 95 | 48* | 94 | 2
COc1ccc(OC)c(NC(=O)CSc2nc3n[nH]c(C)c3c(=N)n2-c2cccc(Cl)c2C)c1 | x | 12 | 95 | 1
COc1ccc(-c2csc(-c3ccccc3)n2)c(OC)c1 | 93 | 37 | 85 | 5
COc1cc2c(cc1NC(=O)Nc1ccccc1)oc1ccccc12 | 113 | 48* | 95 | 1
Cc1ccccc1-c1noc(-c2ccc(O)cc2)n1 | 94 | 59* | 98 | 5
CCn1c(SCC(=O)Nc2ccc(C(C)=O)cc2)nc2c([nH]c3ccccc32)c1=O | x | 31 | 97 | -2
O=C(NC(=S)N(Cc1ccccc1)Cc1ccccc1)c1ccccc1F | 96 | -1 | 102 | 2
CCOc1ccc(-c2nnc(-c3snc(-c4ccc(F)cc4)c3N=CN(C)C)o2)cc1 | 108 | 1 | 93 | 1
CC(C(=O)NCC1(c2ccccc2)CCOCC1)N1CCOCC1 (stereo not given) | 105 | 2 | 96 | -1
CC1(C(=O)Nc2cccc(C(F)(F)F)c2)Cc2c(-c3cccc(C(F)(F)F)c3)ccnc2O1 (stereo not given) | x | x | 97 | -1
Cn1cccc1CC(=O)N/N=C\c1c2ccccc2cc2ccccc12 | 105 | 1 | 73* | 0
Cc1nc(NC2=NCN(CCc3ccccc3)CN2)nc2c(C)cccc12 | 158* | x | x | x
NCc1oc(-c2ccccc2)cc1C(=O)O | 104 | -3 | 104 | 1
Cc1ccc(Cn2nc(C)c(/C=N/NC(=O)c3cccnc3)c2C)cc1 | 96 | 32 | 95 | -2
NC(Cc1ccc(C(F)(F)F)cc1)c1csc(Nc2ccccn2)n1 (stereo not given) | x | x | 94 | 0
SMILES | STAT3 activator | AHR act | ABCB6 inh MLPCN | GAA850 FXN act
O=c1c(Cl)c(N/N=C/c2ccc(Cl)cc2)cnn1-c1ccccc1 | 126 | 50* | 99 | 0
CCOc1ccccc1NC(=O)/C(C#N)=C/c1c(C)nn(-c2ccc(F)cc2)c1Cl | 98 | 13 | 99 | 1
Cc1ccc(C(=O)c2nc(C(=O)NCCO)nc3ccccc23)cc1 | x | 48* | 101 | 0
CCCc1ccc2oc(C(=O)NCCc3cnn(C)c3)c(C)c2c1 | x | 49* | 91 | 5
CCC1C(=O)n2nc(-c3ccccc3)cc2N=C1C (stereo not given) | 103 | 51* | 106 | -1
COn1c(=O)c(-c2ccc(Cl)cc2)[n+]([O-])c2ccccc21 | 94 | 72* | 95 | -1
CC(C)CCNC(=O)CCC(=O)NNc1nc2ccccc2c2nc(-c3ccccc3)nn12 | 114 | 16 | 95 | 0
COc1cc(Cl)cc(/C=C/c2ccc3cccc(O)c3n2)c1OC | x | 40 | 93 | 1
COc1ccc(-c2sc(Nc3ccccc3)n[n+]2-c2ccccc2)cc1Br | x | 64* | 97 | 2
CCCn1cnc2cc(NCc3ccc(Br)cc3)ccc21 | x | 87* | 97 | 5
CCn1c(SCC(=O)Nc2cccc(NC(C)=O)c2)nc2c([nH]c3ccccc32)c1=O | x | 57* | 84 | 0
Cc1ccc2ccccc2c1C(O)c1ncc(-c2ccccc2F)[nH]1 (stereo not given) | x | x | 89 | -1
